Consider one molecule from ChEMBL document CHEMBL4680108, “Ancistrolikokine E, a 5,8'-Coupled Naphthylisoquinoline Alkaloid, Eliminates the Tolerance of Cancer Cells to Nutrition Starvation by Inhibition of the Akt/mTOR/Autophagy Signaling Pathway” (2018).

In assay [1] the test system is PANC-1. Put plainly: Inhibition of autophagy in human PANC-1 cells cultured in nutrient-deprived medium assessed as inhibition of Atg5 expression after 6 hrs by Western blot analysis. The format is functional, cell-based. Conditions: dose 2.5-40 µM. On the technique in general: A western blot detects proteins with antibodies after separation by electrophoresis.
Assay [2] deals with PANC-1. Put plainly: Induction of apoptosis in human PANC-1 cells cultured in nutrient-deprived medium assessed as induction of active caspase-3 cleavage at 2.5 to 40 uM measured after 6 hrs by Western blot analysis. The format is functional, cell-based. Conditions: dose 2.5-40 µM. The method in brief:
(§1)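 PANC-1 cells in NDM or DMEM exposed to compound at different concentrations for 6 h, then immunoblotted for Bcl-2, Bcl-xL and caspase-3.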

Assay [3] deals with PANC-1. Put plainly: Inhibition of autophagy in human PANC-1 cells cultured in nutrient-deprived medium assessed as inhibition of LC3-1 expression at 40 uM after 6 hrs in presence of chloroquine by Western blot analysis. The format is functional, cell-based.
In assay [4] the test system is PANC-1. Put plainly: Inhibition of autophagy in human PANC-1 cells cultured in nutrient-deprived medium assessed as inhibition of LC3-2 expression after 6 hrs by Western blot analysis. The format is functional, cell-based. Conditions: dose 2.5-40 µM.
Assay [5] concerns PANC-1. Put plainly: Inhibition of Akt/mTOR signaling pathway in human PANC-1 cells cultured in nutrient-deprived medium assessed as decrease in total Akt level at 40 uM measured after 6 hrs by Western blot analysis relative to control. The class given is cell-based. The method in brief: (§2)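 Western blot of PANC-1 cells exposed to compound at different concentrations for 6 h in NDM or DMEM. Probed for total and phosphorylated Akt and mTOR and for GβL. Band levels compared with untreated control cells in NDM.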

Assay [6] relates to PANC-1. Put plainly: Induction of morphological changes in human PANC-1 cells cultured in nutrient-deprived medium assessed as cell death measured after 24 hrs by ethidium bromide/acridine orange staining based phase contrast microscopy. Conditions: dose 1.25-5 µM. The format is functional. Summed up:
(§3)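 PANC-1 cells (2 × 10^5/well) attached in DMEM for 24 h, washed twice with PBS, then treated in NDM (1.25, 2.5, 5 μM; control in NDM alone) for 24 h. Stained with ethidium bromide/acridine orange and imaged in phase-contrast and red/green fluorescence modes (20× objective).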

Assay [7] deals with PANC-1. Put plainly: Inhibition of autophagy in human PANC-1 cells cultured in nutrient-deprived medium after 6 hrs by MDC-staining based fluorescence microscopy analysis. The class given is functional, cell-based. Conditions: dose 40.0 µM. The method in brief: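 PANC-1 cells under nutrient starvation given monodansylcadaverine with or without compound for 6 h. Autolysosome fluorescence viewed in fluorescence and phase-contrast modes.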

The subject of assay [8] is PANC-1. Put plainly: Induction of apoptotic cell death in human PANC-1 cells cultured in nutrient-deprived medium assessed as leakage of cellular contents in to the medium at 5 uM measured after 24 hrs by Hoechst 33342 staining based phase-contrast digital microscopy. The class given is functional. The method in brief:
(§4)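 Cells (2 × 10^5) plated in 35 mm dishes, left 24 h to attach, washed twice with PBS, then given 5 μM in NDM for 24 h. Hoechst 33342 added directly to the medium for 5 min. Imaged in phase-contrast and fluorescence modes (20× objective).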

In assay [9] the test system is PANC-1. Put plainly: Inhibition of Akt/mTOR signaling pathway in human PANC-1 cells cultured in nutrient-deprived medium assessed as decrease in phosphorylated mTOR level at S2448 residue measured after 6 hrs by Western blot analysis. The format is cell-based. Conditions: dose 2.5-40 µM. The method in brief:
as §2

In assay [10] the test system is PANC-1. Put plainly: Inhibition of Akt/mTOR signaling pathway in human PANC-1 cells cultured in nutrient-deprived medium assessed as decrease in phosphorylated mTOR level at S2448 residue at 40 uM measured after 6 hrs by Western blot analysis relative to control. The format is cell-based. The method in brief:
as §2

The test system of assay [11] is PANC-1. Put plainly: Inhibition of Akt/mTOR signaling pathway in human PANC-1 cells cultured in nutrient-deprived medium assessed as decrease in phosphorylated Akt level at S473 residue measured after 6 hrs by Western blot analysis. The format is cell-based. Conditions: dose 2.5-40 µM. The method in brief: as §2
Assay [12] has as its system PANC-1. Put plainly: Inhibition of colony formation in human PANC-1 cells at 2.5 uM cultured in nutrient rich DMEM medium measured after 24 hrs by crystal violet staining based assay relative to control. The format is functional. Summed up: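 PANC-1 cells (5 × 10^2/well) attached in DMEM for 24 h, then exposed to 0, 2.5, 5 or 10 μM in DMEM for 24 h (triplicate). Washed, grown in fresh compound-free DMEM for 12 days, fixed in 4% formaldehyde and stained with crystal violet for 10 min. Colony area measured as a percentage of well area.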

The test system of assay [13] is PANC-1. Put plainly: Induction of apoptosis in human PANC-1 cells cultured in nutrient-deprived medium assessed as inhibition of Bcl-xl measured after 6 hrs by Western blot analysis. The format is functional, cell-based. Conditions: dose 2.5-40 µM. The method in brief:
as §1

The subject of assay [14] is PANC-1. Put plainly: Inhibition of Akt/mTOR signaling pathway in human PANC-1 cells cultured in nutrient-deprived medium assessed as decrease in total mTOR level measured after 6 hrs by Western blot analysis. The format is cell-based. Conditions: dose 2.5-40 µM. The method in brief:
as §2

The subject of assay [15] is PANC-1. Put plainly: Inhibition of autophagy in human PANC-1 cells cultured in nutrient-deprived medium assessed as inhibition of LC3-2 expression at 40 uM after 6 hrs in presence of chloroquine by Western blot analysis. The format is functional, cell-based.
Assay [16] relates to PANC-1. Put plainly: Anticancer activity against human PANC-1 cells assessed as cell death at 10 uM measured within 20 hrs by digital cell imaging analysis relative to control. The format is functional. Summed up: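 PANC-1 cells (3 × 10^6) in 35 mm dishes were exposed to 10 μM compound in nutrient-deprived medium in a stage-top incubator at 37 °C, 5% CO2. Phase-contrast images were taken every 10 min for 24 h (145 frames, 20× objective). Untreated cells in NDM served as control.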

Assay [17] concerns PANC-1. Put plainly: Induction of necrosis in human PANC-1 cells cultured in nutrient-deprived medium assessed as leakage of cellular contents in to the medium at 5 uM measured after 24 hrs by ethidium bromide/acridine orange staining based phase contrast microscopy. The format is functional, cell-based. The method in brief:
as §3

Assay [18] relates to PANC-1. Put plainly: Inhibition of autophagy in human PANC-1 cells cultured in nutrient-deprived medium assessed as inhibition of LC3-1 expression after 6 hrs by Western blot analysis. Conditions: dose 2.5-40 µM. The format is functional, cell-based.
Assay [19] concerns PANC-1. Put plainly: Anticancer activity against human PANC-1 cells assessed as inhibition of cell motility at 10 uM measured within 90 mins by digital cell imaging analysis. The class given is functional, cell-based. Conditions: time min <=90. Summed up: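 PANC-1 cells (3 × 10^6) in 35 mm dishes in nutrient-deprived medium (NDM), treated with 10 μM; kept in a stage-top incubator at 37 °C, 5% CO2. Phase-contrast images taken every 10 min for 24 h (145 frames, 20× objective). Untreated cells in NDM served as control.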

Assay [20] concerns PANC-1. Put plainly: Induction of apoptotic cell death in human PANC-1 cells cultured in nutrient-deprived medium assessed as membrane blebbing at 5 uM measured after 24 hrs by Hoechst 33342 staining based phase-contrast digital microscopy. The format is functional. Summed up: as §4
For assay [21], the system named is PANC-1. Put plainly: Inhibition of autophagy in human PANC-1 cells cultured in nutrient-deprived medium assessed as inhibition of LC3-2 expression at 40 uM after 6 hrs in presence of chloroquine by Western blot analysis relative to control. The format is functional, cell-based.
The subject of assay [22] is PANC-1. Put plainly: Induction of apoptotic cell death in human PANC-1 cells cultured in nutrient-deprived medium assessed as intact nuclei at 5 uM measured after 24 hrs by Hoechst 33342 staining based phase-contrast digital microscopy. The class given is functional. Summed up:
as §4

Assay [23] deals with PANC-1. Put plainly: Induction of necrosis in human PANC-1 cells cultured in nutrient-deprived medium assessed as membrane blebbing at 5 uM measured after 24 hrs by ethidium bromide/acridine orange staining based phase contrast microscopy. The format is functional, cell-based. The method in brief:
as §3

Activity calls are given as the source filed them. The rule behind the calls is not given here.

With `COc1cc(OC)c(-c2ccc(O)c3c(OC)cc(C)cc23)c2c1C(C)=N[C@H](C)C2`, the inhibition (in general, the relative decrease from the control value, in per cent) was “Dose-dependent effect” in the assay on PANC-1 [1]; “Dose-dependent effect” in the assay on PANC-1 [4]; 86% with PANC-1 [5]; “Dose-dependent effect” in the assay on PANC-1 [9]; 92% in the assay with PANC-1 [10]; “Dose-dependent effect” in the assay on PANC-1 [11]. Besides, the inhibition entry in the assay with PANC-1 [14] and with PANC-1 [18] was “Dose-dependent effect” each time. Moreover, the outcome in the assay on PANC-1 [2] was inactive. For the same molecule, the inhibition entry with PANC-1 [3], in the assay with PANC-1 [7], with PANC-1 [13], with PANC-1 [15], with PANC-1 [19] and in the assay on PANC-1 [21] was “Active” in each case. The Activity entry was “Dose-dependent effect” in the assay on PANC-1 [6] and 100% with PANC-1 [16]. Besides, the result in the assay on PANC-1 [8], with PANC-1 [17], in the assay with PANC-1 [20], with PANC-1 [22] and in the assay with PANC-1 [23] was Active. For the same molecule, in the assay on PANC-1 [12], the inhibition at 2.5 µM is not above 90%.
